Fibroblast inh: blocks proliferation of human lung fibroblasts. LL 47 human lung fibroblast viability, ATP luminescence; stronger effect = lower value. viability, % at 10 µM. 85,000 tested, 1.1% active;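 active = viability at or below 50% in the single dose screen; inactive = viability above 50%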;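 also: compound exposure lasted 72 h before the ATP readout; 100% = median luminescence of untreated cell-only wells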
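Test system: LL 47 human lung fibroblasts; Quantity: 1,150 cells/well; Buffer or medium: IMEM plus 15% FBS; Dosing: tenfold compound dosing solution, DMSO at 0.1%; Timing: overnight cell rest, 72 h compound treatment at 37 °C; Detection: ATP-based CellTiter-Glo luminescent readout; Read-out basis: viability percentage against median untreated-cell control; Controls: cell-only wells, no compound.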
H69AR inhibit: blocks growth of human H69AR lung tumor cells; 85,000 tested, 6% active; AID 598; viability, % at 10 µM; H69AR lung tumor viability, ATP luminescence, 72 h; stronger effect = lower value;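 active = viability at or below 40%; inactive = viability above 40%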;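 also: multidrug resistant small cell line overexpressing MRP-1 efflux transporter; 100% = mean luminescence of untreated control wells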
HUVEC inhibit: human endothelial cell proliferation inhibition; 86,000 tested, 1.1% active; HUVEC proliferation, CellTiter-Glo luminescence, 72 h; stronger effect = lower value; viability, % at 10 µM (by protocol);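 active = viability at or below 30%; inactive = viability above 30%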;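 also: 100% = median luminescence of DMSO-only cell control wells on each plate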
PTEN del growth: PTEN-deleted cell growth suppression. HCT116 PTEN-null viability, CellTiter-Glo, 60 h; stronger effect = lower value. viability, % at 10 µM. 140,000 tested, 1.2% active. AID 827;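 active = viability at or below a set limit, 4 SD under the median of all tested compounds, cut at about 3.7% in these data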;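 also: PTEN knockout HCT116 line with beta catenin targeted HCT116 as companion control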
HCT116 bCat-KO: beta-catenin-lacking colon tumor cell growth suppression. HCT116 beta-catenin knockout viability, CellTiter-Glo, 60 h; stronger effect = lower value. viability, % at 10 µM. 140,000 tested, 1.5% active. AID 818;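 active = viability at or under a set limit, the compound median less 4 SD, cut at about 6% in these data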;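 also: 0% = Hyamine 1622 control at 20 µM and 100% = untreated cell control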
Numbers without * were called inactive. The full list was thinned out, with hits kept by preference.

Screening COc1ccc(/C=N/NC(=O)Cc2cc(OC)c(OC)cc2[N+](=O)[O-])cc1 returned PTEN del growth 87 and HCT116 bCat-KO 91.
For CC(=O)OCC1O[C@@H](O[C@@H]2C[C@H]3C(C)(C)[C@H](OC(C)=O)CC[C@]3(C)[C@H]3CC[C@]45C[C@]4(CC[C@H]5[C@@H](C)C[C@@H](O)[C@H](O)C(C)(C)O)[C@@]32C)[C@H](O)[C@@H](O)[C@@H]1O (stereo partly drawn) the results were PTEN del growth 1.0* and HCT116 bCat-KO 1.1*.
Cc1ccc2c(c1)cc(CN(Cc1ccco1)C(=O)COc1ccccc1)c1nnnn12 was read as Fibroblast inh 102, H69AR inhibit 38*, HUVEC inhibit 84, PTEN del growth 73 and HCT116 bCat-KO 79.
Cc1nn(C)cc1/C=C(/C#N)C(N)=O was read as PTEN del growth 83 and HCT116 bCat-KO 92.
Screening O=C(Nc1ccccc1)c1ccc(-c2ccc(Br)cc2)o1 returned Fibroblast inh 106, H69AR inhibit 69, HUVEC inhibit 73, PTEN del growth 95 and HCT116 bCat-KO 89.
O=C(CC(c1cccs1)S(=O)(=O)c1ccccc1)c1ccc(F)cc1 (stereo not drawn) was read as PTEN del growth 26 and HCT116 bCat-KO 35.
`CC/C(O)=C1\C(=O)CC(C)(C)CC1=Nc1ccccc1C` gave PTEN del growth 97 and HCT116 bCat-KO 104.
For COP(=O)(OC)C(Nc1ccc(C)cc1)c1ccc([N+](=O)[O-])cc1 (stereo not drawn) the results were PTEN del growth 94 and HCT116 bCat-KO 90.
`Cn1cc([N+](=O)[O-])c(C(=O)Nc2ccn(Cc3c(F)c(F)cc(F)c3F)n2)n1` gave PTEN del growth 3.1* and HCT116 bCat-KO 3.0*.
CC1CC(C)CN(CC(C)(C)NS(=O)(=O)c2ccc(Cl)cc2)C1 (stereo not drawn) was read as PTEN del growth 82 and HCT116 bCat-KO 78.
N#Cc1ccccc1Cn1cc(/C=C/[N+](=O)[O-])c2ccccc21 was read as PTEN del growth 1.4* and HCT116 bCat-KO 2.1*.
`c1coc(CNc2nc(N3CCCCC3)nc3ccccc23)c1` gave Fibroblast inh 81, H69AR inhibit 5.3*, HUVEC inhibit 56, PTEN del growth 29 and HCT116 bCat-KO 24.
Screening N#Cc1ccc(-c2ccco2)nc1SCC(=O)c1ccc(Cl)cc1 returned Fibroblast inh 93, H69AR inhibit 6.2*, HUVEC inhibit 38, PTEN del growth 69 and HCT116 bCat-KO 68.
Cc1noc(/C=C/N(C)C)c1S(=O)(=O)N1CCCC(C(=O)NCc2ccccc2Cl)C1 (stereo not drawn) was read as Fibroblast inh 96, H69AR inhibit 109, HUVEC inhibit 78, PTEN del growth 87 and HCT116 bCat-KO 88.
`Cc1ccc(/C=C/C(=O)Nc2nc3ccccc3[nH]2)cc1` gave PTEN del growth 68 and HCT116 bCat-KO 69.
For COc1ccccc1-n1cnc2cc(NCc3ccco3)ccc21 the results were Fibroblast inh 54, H69AR inhibit 23*, HUVEC inhibit 64, PTEN del growth 15 and HCT116 bCat-KO 12.
`O=C(c1ccc(Cl)c(S(=O)(=O)NCc2ccco2)c1)N1CCN(c2ccccc2F)CC1` gave Fibroblast inh 81, H69AR inhibit 21*, HUVEC inhibit 73, PTEN del growth 67 and HCT116 bCat-KO 59.
Screening Cc1ccc(OCC(O)Cn2c(=N)n(Cc3ccccc3)c3ccccc32)cc1 (stereo not drawn) returned Fibroblast inh 1.9*, H69AR inhibit 88, HUVEC inhibit 6.5*, PTEN del growth 1.6* and HCT116 bCat-KO 1.4*.
Screening O=C(Nc1ccc(-c2nc3c(ccc4ccccc43)o2)cc1)c1ccco1 returned Fibroblast inh 40*, H69AR inhibit 19*, HUVEC inhibit 69, PTEN del growth 16 and HCT116 bCat-KO 19.
`c1ccc(-c2oc3ncnc(NCCCN4CCOCC4)c3c2-c2ccccc2)cc1` gave Fibroblast inh 75, H69AR inhibit 3.1*, HUVEC inhibit 37, PTEN del growth 34 and HCT116 bCat-KO 36.
For CCOc1ccc(-n2c(N)c(-c3nc4ccccc4n3C)c3nc4ccccc4nc32)cc1 the results were PTEN del growth 47 and HCT116 bCat-KO 54.
For Cc1cc(C(=O)Nc2ncn[nH]2)ccc1[N+](=O)[O-] the results were PTEN del growth 98 and HCT116 bCat-KO 97.
CC(C)c1nnc(NC(=O)c2c(O)c3cccc4c3n(c2=O)CC4)s1 was read as Fibroblast inh 96, H69AR inhibit 28* and HUVEC inhibit 86.
`CCC1C/C(=C\c2cccnc2)C(=O)/C(=C/c2cccnc2)C1` (stereo not drawn) gave PTEN del growth 1.5* and HCT116 bCat-KO 2.2*.
For C/C(=C\C(=O)c1ccccc1)Nc1ccc2c(c1)OCO2 the results were PTEN del growth 92 and HCT116 bCat-KO 99.
Screening Cc1ccc(-c2cc(-c3ccc4c(c3)OCO4)c(C#N)c(N)n2)o1 returned Fibroblast inh 85, H69AR inhibit 19*, HUVEC inhibit 71, PTEN del growth 56 and HCT116 bCat-KO 49.
`O=C(C[n+]1cc2ccccc2c2ccccc21)c1ccccc1` gave PTEN del growth 48 and HCT116 bCat-KO 34.
For CCNC(=O)/C(=C\C=C\c1ccccc1)NC(=O)c1ccc(Br)o1 the results were PTEN del growth 103 and HCT116 bCat-KO 106.
`CCOc1ccc(NC(=O)c2cc3c(C)nc4ccccc4c3o2)cc1` gave Fibroblast inh 71, H69AR inhibit 30*, HUVEC inhibit 74, PTEN del growth 35 and HCT116 bCat-KO 36.
Screening Cc1ccsc1/C=N/NS(=O)(=O)c1ccc([N+](=O)[O-])cc1 returned PTEN del growth 97 and HCT116 bCat-KO 93.
For CCOC(=O)c1c(NC(=O)C2COc3ccccc3O2)sc(C(C)=O)c1C (stereo not drawn) the results were Fibroblast inh 84, H69AR inhibit 21*, HUVEC inhibit 23*, PTEN del growth 63 and HCT116 bCat-KO 67.
CCCCN(Cc1cc2cc(OC)ccc2[nH]c1=O)C(=O)COc1ccccc1 was read as Fibroblast inh 104, H69AR inhibit 39* and HUVEC inhibit 93.
Screening COc1ccc(S(=O)(=O)Nc2ccccc2C)cc1 returned Fibroblast inh 78, H69AR inhibit 13*, HUVEC inhibit 53, PTEN del growth 38 and HCT116 bCat-KO 46.

Compound activity: PubChem BioAssay, SRMLSC
